Screening results (PubChem)
CTSL1 counter – cathepsin L1 inhibition, PFM18AAP counter-screen | hit rate 0.49% among 300,000 | inhibition, % at 5.96 µM | recombinant F. hepatica cathepsin L1, Z-Leu-Arg-MCA fluorescence | AID 1906;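 active = inhibition above the mean of all tested compounds plus 3 SD, set per screening campaign, cut at about 17% in these data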
UBC9 SUMO inh – blocks human SUMOylation mediated by UBC9; P63279; HTRF SUMOylation assay, SAE1/SAE2 + UBC9, in vitro; inhibition, % at 35 µM; hit rate 0.36% among 290,000; in the data active = inhibition above about 50%, passing the limit was not always enough; inconclusive = no clear call, values can overlap the other calls
IMP-1 inh – blocks Pseudomonas aeruginosa IMP-1 metallo-beta-lactamase; hit rate 0.45% among 290,000; inhibition, % at 5.6 µM; purified IMP-1, nitrocefin hydrolysis, epi-absorbance fluorescence;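 active = inhibition above the mean plus 3 SD of all compounds in the same screening run, cut at about 4.5% in these data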
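Assay system: purified IMP-1; Quantity: IMP-1 0.2 nM before substrate addition; Medium: HEPES buffer pH 7.1 with ZnSO4 and Brij 35; Incubation: 15 min enzyme–compound preincubation, then 25 min nitrocefin reaction, 25 °C; Signal: fluorescence quenching readout, ex 480/em 530 nm; Controls: DMSO with and without IMP-1; Repeats: singlicate testing.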
VIM-2 inh – blocks Pseudomonas aeruginosa VIM-2 metallo-beta-lactamase. inhibition, % at 5.6 µM. hit rate 0.89% among 290,000. purified VIM-2, nitrocefin hydrolysis, epi-absorbance fluorescence;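 active = inhibition above the mean of all tested compounds plus 3 SD, cutoff set per screening run, cut at about 7.5% in these data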;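 note: red hydrolysis product quenches plate fluorescence so inhibitors raise well fluorescence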
T cell HTS – T cell immune modulators affecting CD8 T cell-vesicle binding | response (vesicle binding), % at 7 µM | 2C CD8+ T cell-vesicle binding, flow cytometry; hits give low values | hit rate 0.068% among 330,000;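 active = response, share of CD8 T cells binding vesicles, and their 90th percentile fluorescence all below set limits, cut at about 80% in these data, passing the limit was not always enough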;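 note: values below 100% mean blocked vesicle binding to the CD8+ T cells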
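incubation = binding step 1.5 h, 37 °C, antibody labelling 20 min, ice | test system = 2C mouse CD8+ T cells | read-out basis = percent CD8+ FL2 mean versus row control | controls = Peptide-free naked vesicles (low) and QL9 vesicles with 0.7% DMSO vehicle (high) | detection = flow cytometry of vesicle-bound cells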
pCIP destab – p/CIP protein destabilization; hit rate 0.01% among 290,000; decrease of EGFP signal, % at 10 µM; F442A p/CIP-EGFP cells, EGFP fluorescence, 16 h;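 active = EGFP signal decrease of at least 30% at 10 µM or well 3 SD below plate mean, unless failing retest; inactive = the rest, including hits failing retest or dose response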
A number is an active result. Most compounds without a hit are left out; they make up all but 1.9% or so of the library.

C=CCC(NC(C)c1ccccc1)c1ccco1 (stereo not given) was read as CTSL1 counter inactive, UBC9 SUMO inh inactive, IMP-1 inh 8.4, VIM-2 inh inactive, T cell HTS inactive and pCIP destab inactive.
Screening Cc1nn(-c2ccccc2)c(Cl)c1/C=N/Nc1ccc(S(=O)(=O)Nc2ccccc2C(=O)O)cc1[N+](=O)[O-] returned CTSL1 counter inactive, UBC9 SUMO inh 62, IMP-1 inh inactive, VIM-2 inh inactive, T cell HTS inactive and pCIP destab inactive.
`O=S(=O)(Nc1ccccc1OC(F)F)c1ccc(S(=O)(=O)N2CCCC2)cc1` gave T cell HTS inactive.
For Cn1c(CNC(=O)CCNC(=O)c2cccc(Br)c2)cc(=O)n(C)c1=O the results were CTSL1 counter 36.1, UBC9 SUMO inh inactive, IMP-1 inh inactive, VIM-2 inh inactive, T cell HTS inactive and pCIP destab inactive.
`O=c1[nH]c2ccccc2c2nc3ccccn3c12` gave CTSL1 counter inactive, UBC9 SUMO inh inactive, IMP-1 inh inactive, VIM-2 inh inactive, T cell HTS inactive and pCIP destab inactive.
`O=C(NCCCn1ccnc1)c1cc(-c2ccc(Cl)cc2)nc2ccccc12` gave CTSL1 counter inactive, UBC9 SUMO inh inactive, IMP-1 inh inactive, VIM-2 inh inactive, T cell HTS inactive and pCIP destab inactive.
Screening O=C1c2ccccc2C(=O)c2[nH]c(=O)[nH]c21 returned CTSL1 counter 31.4, UBC9 SUMO inh inactive, IMP-1 inh inactive, VIM-2 inh inactive, T cell HTS inactive and pCIP destab inactive.
For CCCCN(C(=O)CCCSc1nc2ccccc2[nH]1)c1c(N)n(Cc2ccccc2)c(=O)[nH]c1=O the results were CTSL1 counter inactive, UBC9 SUMO inh inactive, IMP-1 inh inactive, VIM-2 inh inactive, T cell HTS inactive and pCIP destab inactive.
`O=C(COc1ccc(Cl)cc1)NCc1nnc2c3ccccc3c(-c3ccccc3)nn12` gave CTSL1 counter inactive, UBC9 SUMO inh inactive, IMP-1 inh inactive, VIM-2 inh inactive, T cell HTS inactive and pCIP destab inactive.
`Cc1ccc(-n2ccnc(SCC(=O)NC3CCCCC3)c2=O)cc1F` gave CTSL1 counter 25 and T cell HTS inactive.
For Cc1ccc(NC(=O)c2cc(-c3ccco3)on2)cc1C the results were CTSL1 counter 21, UBC9 SUMO inh inactive, IMP-1 inh inactive, VIM-2 inh inactive, T cell HTS inactive and pCIP destab inactive.
For COc1cc(C(O)c2nc3ccccc3n2C(C)C)cc(OC)c1OC (stereo not given) the results were CTSL1 counter inactive, UBC9 SUMO inh inactive, IMP-1 inh inactive, VIM-2 inh inactive, T cell HTS inactive and pCIP destab inactive.
For O=C1C(O)=C(O)C(=O)c2ccccc21 the results were CTSL1 counter 61.2 and T cell HTS inactive.
`Cc1ccccc1-c1coc2cc(O)ccc2c1=O` gave CTSL1 counter 22.6, UBC9 SUMO inh inactive, IMP-1 inh inactive, VIM-2 inh inactive, T cell HTS inactive and pCIP destab inactive.
For O=C(Nc1nnc(-c2ccccc2SCc2ccccc2F)s1)Nc1ccccc1F the results were CTSL1 counter inactive, UBC9 SUMO inh 52, IMP-1 inh inactive, VIM-2 inh inactive, T cell HTS inactive and pCIP destab inactive.
COc1ccc(-c2cc(-c3ccco3)[nH]c(=O)c2C#N)cc1 was read as CTSL1 counter inactive, UBC9 SUMO inh inactive, IMP-1 inh inactive, VIM-2 inh inactive, T cell HTS inactive and pCIP destab inactive.
For COc1ccccc1C(=O)OC(C)CN1CCN(C)CC1 (stereo not given) the results were CTSL1 counter inactive, UBC9 SUMO inh inactive, IMP-1 inh inactive, VIM-2 inh inactive, T cell HTS inactive and pCIP destab inactive.
Cc1cc(-c2ccc(S(=O)(=O)N3CCCCC3)s2)on1 was read as CTSL1 counter inactive, UBC9 SUMO inh inactive, IMP-1 inh inactive, VIM-2 inh inactive, T cell HTS inactive and pCIP destab inactive.
`CN(C)CCCNc1nc(-c2ccccc2)nc2ccccc12` gave CTSL1 counter inactive, UBC9 SUMO inh inactive, IMP-1 inh inactive, VIM-2 inh inactive, T cell HTS inactive and pCIP destab inactive.
Screening N#CCC(=O)Nc1ccc(C(=O)OCC(=O)NC(=O)NCc2ccco2)cc1 returned T cell HTS inactive.
O=C(COC(=O)c1ccc([N+](=O)[O-])s1)NC(=O)NCc1ccccc1 was read as CTSL1 counter 18, UBC9 SUMO inh inactive, IMP-1 inh inactive, VIM-2 inh inactive, T cell HTS inactive and pCIP destab inactive.
For O=c1oc2cc(OCc3ccc([N+](=O)[O-])cc3)ccc2c2c1CCCC2 the results were CTSL1 counter inactive, UBC9 SUMO inh inactive, IMP-1 inh inactive, VIM-2 inh inactive, T cell HTS inactive and pCIP destab inactive.
For CCOC(=O)C1CCCN(C(=O)/C(=C/c2ccco2)NC(=O)c2ccccc2)C1 (stereo not given) the results were CTSL1 counter inactive, UBC9 SUMO inh inactive, IMP-1 inh 5.2, VIM-2 inh inactive, T cell HTS inactive and pCIP destab inactive.
O=C(CC(CC(=O)c1ccc(Cl)cc1)c1ccccc1C(=O)O)c1ccc(Cl)cc1 was read as CTSL1 counter inactive, UBC9 SUMO inh inactive, IMP-1 inh inactive, VIM-2 inh 12, T cell HTS inactive and pCIP destab inactive.
For O=[N+]([O-])c1nn(-c2ccc(Cl)cc2)n(O)c1=NCc1ccncc1 the results were CTSL1 counter 18, UBC9 SUMO inh inactive, IMP-1 inh inactive, VIM-2 inh inactive, T cell HTS inactive and pCIP destab inactive.
For N#Cc1ccc(CN2CCN(C(=O)CNS(=O)(=O)c3ccc4c(c3)OCCCO4)CC2)cc1 the results were T cell HTS inactive.
Cc1nc2ccc(NC(=O)N3CCSCC3)cc2s1 was read as CTSL1 counter inactive, UBC9 SUMO inh inactive, IMP-1 inh inactive, VIM-2 inh inactive, T cell HTS inactive and pCIP destab inactive.
Screening COc1cnc(SC)nc1Nc1ccc(C#N)cc1 returned CTSL1 counter inactive, UBC9 SUMO inh inactive, IMP-1 inh inactive, VIM-2 inh 9.1, T cell HTS inactive and pCIP destab inactive.
For COC(=O)c1cccc(N2C(=O)C(Cl)=C(N3CCOCC3)C2=O)c1 the results were CTSL1 counter 31.8, UBC9 SUMO inh inactive, IMP-1 inh inactive, VIM-2 inh inactive, T cell HTS inactive and pCIP destab inactive.
CCOC(=O)[C@H]1[C@H]2COc3cc(OC)ccc3[C@@H]2N2C(=O)c3c(C)cc(C)cc3NC(=O)[C@@]12C was read as T cell HTS inactive.
